Laboratory results: ChEMBL document CHEMBL3102784, “Salicylanilide diethyl phosphates: synthesis, antimicrobial activity and cytotoxicity” (Bioorg Med Chem, 2014)
Values after ≈ are worked out from the molar mass of the structure shown. Active and inactive are the calls of the source. No cut-off for these calls is given here.

Columns and labels:
Mycobacterium kansasii [1] = experiment: Antimycobacterial activity against Mycobacterium kansasii 6509/96 after 14 days; format: functional; conditions: 6509/96, 336 h
How it was run: (§1)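 Micromethod MIC in Šula's semisynthetic medium at 37 °C. Compounds added in DMSO at 1000 down to 0.032 µmol/L. Isoniazid standard in sterile water at 0.5–250 µmol/L. Inocula: H37Rv 10^3, M. avium 10^5, M. kansasii 10^4. Read at 14 and 21 d, plus 7 d for M. kansasii.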

Candida albicans [2] = experiment: Antifungal activity against Candida albicans ATCC 44859 after 48 hrs by broth microdilution method; format: functional; conditions: ATCC 44859, 48 h
How it was run: (§2)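 Broth microdilution in RPMI 1640 with glutamine, fluconazole as reference. For yeasts, MIC is ≥80% growth reduction (IC80) versus control. For filamentous fungi, the value is expressed as IC50. Readings at 24 and 48 h.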

Mycobacterium kansasii [3] = experiment: Antimycobacterial activity against Mycobacterium kansasii My 235/80 after 14 days; format: functional; conditions: My 235/80, 336 h; how it was run: as §1
Enterococcus sp. = experiment: Antibacterial activity against Enterococcus sp. J 14365/08 at 500 micromol/L after 24 to 48 hrs by broth microdilution method; format: functional, organism-based
How it was run: (§3)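 Broth microdilution in Mueller–Hinton broth, compounds dissolved in DMSO, tested over a dilution series from 500 downward. MIC taken as ≥95% growth reduction (IC95) versus drug-free control. Benzylpenicillin comparator. Readings at 24 and 48 h.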

Mycobacterium kansasii [4] = experiment: Antimycobacterial activity against Mycobacterium kansasii My 235/80 after 7 days; format: functional; conditions: My 235/80, 168 h; how it was run: as §1
Trichosporon asahii [5] = experiment: Antifungal activity against Trichosporon asahii 1188 after 24 hrs by broth microdilution method; format: functional; conditions: Trichosporon asahii, 1188, 24 h; how it was run: as §2
[6] = system: Mycobacterium tuberculosis; experiment: Antimycobacterial activity against Mycobacterium tuberculosis H37Rv My 331/88 after 14 days; format: functional; conditions: H37Rv My 331/88, 336 h; how it was run: as §1
Pichia kudriavzevii [7] = experiment: Antifungal activity against Candida krusei E28 after 24 hrs by broth microdilution method; format: functional; conditions: E28, 24 h; how it was run: as §2
Staphylococcus aureus [8] = experiment: Antibacterial activity against Staphylococcus aureus CCM 4516/08 after 48 hrs by broth microdilution method; format: functional; conditions: CCM 4516/08, 48 h; how it was run: as §3
Mycobacterium kansasii [9] = experiment: Antimycobacterial activity against Mycobacterium kansasii My 235/80 after 21 days; format: functional; conditions: My 235/80, 504 h; how it was run: as §1
Mycobacterium kansasii [10] = experiment: Antimycobacterial activity against Mycobacterium kansasii 6509/96 after 21 days; format: functional; conditions: 6509/96, 504 h; how it was run: as §1
[11] = system: Staphylococcus epidermidis; experiment: Antibacterial activity against Staphylococcus epidermidis H 6966/08 after 24 hrs by broth microdilution method; format: functional; conditions: H 6966/08, 24 h; how it was run: as §3
Staphylococcus aureus [12] = experiment: Antibacterial activity against methicillin-resistant Staphylococcus aureus H 5996/08 after 48 hrs by broth microdilution method; format: functional; conditions: H 5996/08, 48 h; how it was run: as §3
[13] = system: Trichophyton mentagrophytes; experiment: Antifungal activity against Trichophyton mentagrophytes 445 after 72 hrs by broth microdilution method; format: functional; conditions: Trichophyton mentagrophytes, 445, 72 h
How it was run: (§4)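 Filamentous dermatophyte tested by broth microdilution in RPMI 1640 with glutamine, fluconazole as reference. Value expressed as IC50 relative to growth control. Read at 72 and 120 h.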

Pseudomonas aeruginosa = experiment: Antibacterial activity against Pseudomonas aeruginosa CCM 1961 at 500 micromol/L after 24 to 48 hrs by broth microdilution method; format: functional, organism-based; how it was run: as §3
[14] = system: Mycobacterium tuberculosis; experiment: Antimycobacterial activity against Mycobacterium tuberculosis H37Rv My 331/88 after 21 days; format: functional; conditions: H37Rv My 331/88, 504 h; how it was run: as §1
Aspergillus fumigatus [15] = experiment: Antifungal activity against Aspergillus fumigatus 231 after 48 hrs by broth microdilution method; format: functional; conditions: Aspergillus fumigatus, 231, 48 h; how it was run: as §2
Trichosporon asahii [16] = experiment: Antifungal activity against Trichosporon asahii 1188 after 48 hrs by broth microdilution method; format: functional; conditions: Trichosporon asahii, 1188, 48 h; how it was run: as §2
Candida albicans [17] = experiment: Antifungal activity against Candida albicans ATCC 44859 after 24 hrs by broth microdilution method; format: functional; conditions: ATCC 44859, 24 h; how it was run: as §2
Klebsiella pneumoniae [18] = experiment: Antibacterial activity against Klebsiella pneumoniae D 11750/08 at 500 micromol/L after 24 to 48 hrs by broth microdilution method; format: functional, organism-based; how it was run: as §3
[19] = system: Trichophyton mentagrophytes; experiment: Antifungal activity against Trichophyton mentagrophytes 445 after 120 hrs by broth microdilution method; format: functional; conditions: Trichophyton mentagrophytes, 445, 120 h; how it was run: as §4
Candida tropicalis = experiment: Antifungal activity against Candida tropicalis 156 at 500 micromol/L after 24 to 48 hrs by broth microdilution method; format: functional, organism-based; how it was run: as §2
Staphylococcus aureus [20] = experiment: Antibacterial activity against methicillin-resistant Staphylococcus aureus H 5996/08 after 24 hrs by broth microdilution method; format: functional; conditions: H 5996/08, 24 h; how it was run: as §3
Lichtheimia corymbifera [21] = experiment: Antifungal activity against Absidia corymbifera 272 after 24 hrs by broth microdilution method; format: functional; conditions: Lichtheimia corymbifera, 272, 24 h; how it was run: as §2
Mycobacterium avium [22] = experiment: Antimycobacterial activity against isoniazid, rifampicin, ethambutol and ofloxacin-resistant Mycobacterium avium My 330/88 after 14 days; format: functional; conditions: My 330/88, 336 h; how it was run: as §1
HepG2 = experiment: Cytotoxicity against human HepG2 cells after 24 hrs by CellTiter assay; format: cell-based; conditions: HepG2, 24 h
How it was run: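 HepG2 cells (passage 27–33) in MEM with 10% FBS, L-glutamine and NEAA, seeded at 1×10^4 per well. Treated next day with compounds at 0.1–100 µM (or 0.1–25 µmol/L), triplicates, <1% DMSO, for 24 h at 37 °C, 5% CO2. MTS reagent added for 2 h, absorbance read at 490 nm. IC50 taken against untreated (100%) and 10% DMSO (0%) controls.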

Pichia kudriavzevii [23] = experiment: Antifungal activity against Candida krusei E28 after 48 hrs by broth microdilution method; format: functional; conditions: E28, 48 h; how it was run: as §2
Lichtheimia corymbifera [24] = experiment: Antifungal activity against Absidia corymbifera 272 after 48 hrs by broth microdilution method; format: functional; conditions: Lichtheimia corymbifera, 272, 48 h; how it was run: as §2
Mycobacterium kansasii [25] = experiment: Antimycobacterial activity against Mycobacterium kansasii 6509/96 after 7 days; format: functional; conditions: 6509/96, 168 h; how it was run: as §1
Escherichia coli = experiment: Antibacterial activity against Escherichia coli CCM 4517 at 500 micromol/L after 24 to 48 hrs by broth microdilution method; format: functional, organism-based; how it was run: as §3
Staphylococcus aureus [26] = experiment: Antibacterial activity against Staphylococcus aureus CCM 4516/08 after 24 hrs by broth microdilution method; format: functional; conditions: CCM 4516/08, 24 h; how it was run: as §3
[27] = system: Staphylococcus epidermidis; experiment: Antibacterial activity against Staphylococcus epidermidis H 6966/08 after 48 hrs by broth microdilution method; format: functional; conditions: H 6966/08, 48 h; how it was run: as §3
Nakaseomyces glabratus = experiment: Antifungal activity against Candida glabrata 20/I at 500 micromol/L after 24 to 48 hrs by broth microdilution method; format: functional, organism-based; how it was run: as §2
Aspergillus fumigatus [28] = experiment: Antifungal activity against Aspergillus fumigatus 231 after 24 hrs by broth microdilution method; format: functional; conditions: Aspergillus fumigatus, 231, 24 h; how it was run: as §2
Klebsiella pneumoniae [29] = experiment: Antibacterial activity against ESBL-positive Klebsiella pneumoniae J 14368/08 at 500 micromol/L after 24 to 48 hrs by broth microdilution method; format: functional, organism-based; how it was run: as §3
Mycobacterium avium [30] = experiment: Antimycobacterial activity against isoniazid, rifampicin, ethambutol and ofloxacin-resistant Mycobacterium avium My 330/88 after 21 days; format: functional; conditions: My 330/88, 504 h; how it was run: as §1

Row | Structure (SMILES) | MIC (Mycobacterium kansasii [1]) [µM] | MIC80 (Candida albicans [2]) [µM] | MIC (Mycobacterium kansasii [3]) [µM] | Activity (Enterococcus sp.) | MIC (Mycobacterium kansasii [4]) [µM] | MIC80 (Trichosporon asahii [5]) [µM] | MIC [6] [µM] | MIC80 (Pichia kudriavzevii [7]) [µM] | MIC95 (Staphylococcus aureus [8]) [µM] | MIC (Mycobacterium kansasii [9]) [µM] | MIC (Mycobacterium kansasii [10]) [µM] | MIC95 [11] [µM] | MIC95 (Staphylococcus aureus [12]) [µM] | MIC50 [13] [µM] | Activity (Pseudomonas aeruginosa) | MIC [14] [µM] | MIC50 (Aspergillus fumigatus [15]) [µM] | MIC80 (Trichosporon asahii [16]) [µM] | MIC80 (Candida albicans [17]) [µM] | Activity (Klebsiella pneumoniae [18]) | also measured
1 | CCOP(=O)(OCC)Oc1ccc(Br)cc1C(=O)Nc1ccc(Br)cc1 | 4 (≈ 2.03 µg/mL) | > 500 | 4 (≈ 2.03 µg/mL) | inactive | 2 (≈ 1.01 µg/mL) | 62.5 (≈ 31.7 µg/mL) | 2 (≈ 1.01 µg/mL) | 125 (≈ 63.4 µg/mL) | 7.81 (≈ 3.96 µg/mL) | 4 (≈ 2.03 µg/mL) | 4 (≈ 2.03 µg/mL) | 1.95 (≈ 0.989 µg/mL) | 3.9 (≈ 1.98 µg/mL) | 3.9 (≈ 1.98 µg/mL) | inactive | 2 (≈ 1.01 µg/mL) | 500 (≈ 254 µg/mL) | 62.5 (≈ 31.7 µg/mL) | > 500 | inactive | MIC50 [19]: 3.9 µM (≈ 1.98 µg/mL); Activity (Candida tropicalis): inactive; MIC95 (Staphylococcus aureus [20]): 3.9 µM (≈ 1.98 µg/mL); MIC50 (Lichtheimia corymbifera [21]): 125 µM (≈ 63.4 µg/mL); MIC (Mycobacterium avium [22]): 8 µM (≈ 4.06 µg/mL); IC50 (HepG2): 5.6 µM; MIC80 (Pichia kudriavzevii [23]): 125 µM (≈ 63.4 µg/mL); MIC50 (Lichtheimia corymbifera [24]): 125 µM (≈ 63.4 µg/mL); MIC (Mycobacterium kansasii [25]): 4 µM (≈ 2.03 µg/mL); Activity (Escherichia coli): inactive; MIC95 (Staphylococcus aureus [26]): 7.81 µM (≈ 3.96 µg/mL); MIC95 [27]: 1.95 µM (≈ 0.989 µg/mL); Activity (Nakaseomyces glabratus): inactive; MIC50 (Aspergillus fumigatus [28]): 500 µM (≈ 254 µg/mL); Activity (Klebsiella pneumoniae [29]): inactive; MIC (Mycobacterium avium [30]): 8 µM (≈ 4.06 µg/mL)
2 | CCOP(=O)(OCC)Oc1cc(Cl)ccc1C(=O)Nc1ccc(C(F)(F)F)cc1 | 2 (≈ 0.904 µg/mL) | > 500 | 1 (≈ 0.452 µg/mL) | inactive | 0.5 (≈ 0.226 µg/mL) | > 500 | 1 (≈ 0.452 µg/mL) | > 500 | 31.2 (≈ 14.1 µg/mL) | 1 (≈ 0.452 µg/mL) | 2 (≈ 0.904 µg/mL) | 31.2 (≈ 14.1 µg/mL) | 62.5 (≈ 28.2 µg/mL) | 250 (≈ 113 µg/mL) | inactive | 1 (≈ 0.452 µg/mL) | > 500 | > 500 | > 500 | inactive | MIC50 [19]: 250 µM (≈ 113 µg/mL); Activity (Candida tropicalis): inactive; MIC95 (Staphylococcus aureus [20]): 62.5 µM (≈ 28.2 µg/mL); MIC50 (Lichtheimia corymbifera [21]): > 500 µM; MIC (Mycobacterium avium [22]): 4 µM (≈ 1.81 µg/mL); IC50 (HepG2): 2.51 µM; MIC80 (Pichia kudriavzevii [23]): > 500 µM; MIC50 (Lichtheimia corymbifera [24]): > 500 µM; MIC (Mycobacterium kansasii [25]): 1 µM (≈ 0.452 µg/mL); Activity (Escherichia coli): inactive; MIC95 (Staphylococcus aureus [26]): 31.2 µM (≈ 14.1 µg/mL); MIC95 [27]: 31.2 µM (≈ 14.1 µg/mL); Activity (Nakaseomyces glabratus): inactive; MIC50 (Aspergillus fumigatus [28]): > 500 µM; Activity (Klebsiella pneumoniae [29]): inactive; MIC (Mycobacterium avium [30]): 4 µM (≈ 1.81 µg/mL)
